Hit rate of the full screen: of about 330,000 compounds, about 1,100 (0.33%) were called active.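 Rule for the calls: active = versus positive control, 20 µM dose yields 30% or more activation; inactive = the rest.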 This excerpt belongs to a sample that is enriched for actives.
Experiment: IRE1-XBP1 pathway stimulators – cell-based, CHO-XBP1 luciferase reporter, luminescence, uHTS, primary screen (AID 463104);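 note: 100% = tunicamycin at 10 µg/mL and 0% = DMSO only wells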
Conditions: IRE1-XBP1 UPR activation, at 20 µM, active compounds read high, percent of tunicamycin response, DMSO as zero
In short: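 incubation = overnight seeding at 37 °C, 6 h compound treatment at 37 °C | assay system = CHO-XBP1 cells stably carrying IRE1-XBP1-driven luciferase reporter | input = 1000 cells per well | detection = luciferase luminescence | dosing = single point, 20 µM final compound, 1% DMSO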
In the case of `O=C(NCc1ccc(Cl)cc1)C(=O)NCC1CCCN1S(=O)(=O)c1cccs1` (stereo not drawn), the activation is reported as -4.11% (inactive). For `COc1cccc(Cn2cc(/C=N/NC(=O)c3cc(O)cc(O)c3)c3ccccc32)c1`, the activation was -0.87% (inactive). For `CCCCCC(=O)Nc1ccc(C(=O)N/N=C/c2ccc([N+](=O)[O-])cc2)cc1`, the activation was 82.5% (active). In the case of `COc1ccc(Nc2cc(C)nc(-n3nc(C)cc3C)n2)cc1`, the activation is reported as 121% (active). For `CN(C)C(=O)CCc1ccc2c3c([nH]c2c1)[C@]1(CCc2ccccc2)[C@@H](C(=O)N2CCCCC2)C[C@H](CC(=O)NCCC2=CCCCC2)C(=O)N1CC3`, the activation was 37.8% (active). With `CCOC(=O)C(C)n1cnc2c(nnn2-c2cccc(OC)c2)c1=O` (stereo not drawn) the activation was -2.11% (inactive). For `Cc1ccc(NC(=O)c2cccs2)cc1S(=O)(=O)N(C)C`, the activation was 1.24% (inactive). In the case of `COc1ccc(C2CC(=O)Nc3sc(=N)c4c(N)c(C#N)c(N)nc4c32)cc1OC` (stereo not drawn), the activation is reported as 2.45% (inactive). For `Cc1ccc(/C=C/C(=O)OCC(=O)Nc2cccnc2Cl)cc1`, the activation was -1.42% (inactive). In the case of `Cc1noc(C)c1S(=O)(=O)Nc1cc(C(F)(F)F)ccc1N1CCOCC1`, the activation is reported as -0.99% (inactive). With `COC(=O)c1c(NC(=O)COc2ccc(Cl)cc2Cl)sc2c1CC(C)(C)NC2(C)C` the activation was 74.2% (active). For `CCCCCCCCCCOC(=O)Cn1c(COc2ccc(C)cc2)[n+](C)c2ccccc21`, the activation was 41.7% (active). With `OCCC1CN(Cc2ccccc2-c2ccco2)CCN1Cc1ccsc1` (stereo not drawn) the activation was -1.57% (inactive). For `CCn1c(SCC(=O)NNC(=O)c2ccc(OC)cc2)nnc1C(C)C`, the activation was -2.62% (inactive). For `CN1C(=O)/C(=C/c2ccc(C(=O)NC3CCCC3)cc2)Oc2ccccc21`, the activation was 33.7% (active). With `Cc1ccc(N2C(=O)CC(Nc3cccc4ccccc34)C2=O)cc1` (stereo not drawn) the activation was -0.83% (inactive). With `CCCN1CCn2c3c(c4cc(Br)ccc42)CCCC31` (stereo not drawn) the activation was -0.93% (inactive). With `O=C(NCCCN1CCCCC1)c1ccc2c(c1)NC(=O)C(N1CCOCC1)S2` (stereo not drawn) the activation was -1.68% (inactive). For `N#Cc1cc([N+](=O)[O-])ccc1Oc1cccc(/C=N/NC(=O)c2ccc(Cl)cc2)c1`, the activation was -0.61% (inactive). In the case of `C=CCn1c(SCc2ccccc2)nc2c1c(=O)[nH]c(=O)n2C`, the activation is reported as 5.46% (inactive). For `Oc1cccc2ccc(/C=C/c3ccc(Br)s3)nc12`, the activation was 54.5% (active). For `COc1ccc(NC(=O)c2nc(-n3nc(C)cc3C)ccc2Cl)cc1Cl`, the activation was -2.77% (inactive). With `Cc1ccc(-n2c(O)c(C=Nc3ccc(S(=O)(=O)Nc4ncccn4)cc3)c3ccccc3c2=O)cc1C` the activation was -1.86% (inactive). In the case of `CCCNC(=O)CCn1nc(-c2ccccc2)c2ccccc2c1=O`, the activation is reported as 1.25% (inactive). For `O=C(C[C@H]1C/C=C\C[C@@H](NC(=O)OCC2c3ccccc3-c3ccccc32)C(=O)O[C@@H](c2ccccc2)CNC1=O)N[C@H](CO)Cc1ccccc1`, the activation was 100% (active). In the case of `CC1CCN(C(=O)COC(=O)c2cc(=O)[nH]c3ccccc23)CC1`, the activation is reported as -0.76% (inactive). With `Nc1c(NCCc2ccccc2)c2ccccc2oc1=O` the activation was -1.1% (inactive). In the case of `CCN(CC)C(=O)CSC1c2ccccc2C(=O)N1c1ccccc1` (stereo not drawn), the activation is reported as 0.81% (inactive). With `Cc1ccc(OCC(=O)Nc2ccc3oc(=O)ccc3c2)cc1C` the activation was -0.41% (inactive). For `CCN1N=C(c2ccccc2)CCC1=O`, the activation was 0.24% (inactive). With `CCOC(=O)/C=C/CN(C(=O)OC(C)(C)C)S(=O)(=O)N1CC=CC1` the activation was -0.55% (inactive). With `O=C(Nc1ccc(S(=O)(=O)N2CCc3ccccc3C2)cc1)c1ccccc1` the activation was -1.11% (inactive). For `COC(=O)C1=C(O)/C(=C/c2ccc(OCC(=O)Nc3ccccc3)cc2)N=C1C`, the activation was -5.1% (inactive). With `CC1CCCCC1NC(=O)CN1CCC(O)(c2ccc3c(c2)OCO3)CC1` (stereo not drawn) the activation was -2.34% (inactive). In the case of `Cc1ccc(SC(CC(=O)c2ccc(C(C)(C)C)cc2)C(=O)O)cc1` (stereo not drawn), the activation is reported as 0.27% (inactive). In the case of `COc1ccc(C(=O)COC(=O)COc2ccc(C)c(C)c2)cc1`, the activation is reported as 0.09% (inactive). With `COc1ccc(C(=O)COC(=O)CNC(=O)c2cccs2)cc1Br` the activation was 0.35% (inactive). For `CCOc1ccccc1C1CC(c2cccc(NS(C)(=O)=O)c2)=NN1C(=O)c1ccccc1` (stereo not drawn), the activation was -3.45% (inactive).

From PubChem BioAssay AID463104 (Sanford-Burnham Center for Chemical Genomics, 2010)
